This is an account of results in ChEMBL document CHEMBL1141188, “Methyl substitution on the piperidine ring of N-[omega-(6-methoxynaphthalen-1-yl)alkyl] derivatives as a probe for selective binding and activity at the sigma(1) receptor” (J Med Chem, 2005).

Some results are limits rather than exact numbers.

The target of one assay is Sigma 2 receptor. The experiment in a line: Displacement of [3H]DTG from sigma 2 receptor in rat liver membranes. It counts as cell membranes, Membrane.
For assay [1], the target named is T1, 3-beta-hydroxysteroid-Delta(8),Delta(7)-isomerase (Cavia porcellus, UniProt Q60490).
T1 sequence (Q60490 whole entry): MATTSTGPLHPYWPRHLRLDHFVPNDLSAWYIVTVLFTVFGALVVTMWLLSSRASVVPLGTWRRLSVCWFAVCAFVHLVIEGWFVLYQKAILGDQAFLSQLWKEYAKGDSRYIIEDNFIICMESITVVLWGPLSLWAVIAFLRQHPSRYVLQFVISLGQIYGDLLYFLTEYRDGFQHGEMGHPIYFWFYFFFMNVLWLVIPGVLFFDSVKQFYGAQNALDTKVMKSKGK
As to the kind of experiment: Displacement of [3H](+/-)-emopamil from delta8-delta7 sterol isomerase (SI) site in guinea pig liver membranes. The assay is classed as cell membranes, Membrane. In outline:
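Guinea pig liver membranes with (±)-[3H]emopamil; (±)-ifenprodil defined nonspecific binding. IC50 from six to nine concentrations, two or three duplicate experiments; Ki by nonlinear curve fitting.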

Assay [2] concerns the target Sigma non-opioid intracellular receptor 1 (Cavia porcellus) (UniProt Q60492). The experiment in a line: […] rat sigma 2 receptor over guinea pig sigma 1 receptor.
The target in assay [3] is Sigma non-opioid intracellular receptor 1 (Cavia porcellus, UniProt Q60492). The experiment in a line: Displacement of [3H](+)-pentazocine from sigma 1 receptor in guinea pig brain membranes. It counts as cell membranes, Membrane.
A further assay is filed under the species Cavia porcellus. As to the kind of experiment: Selectivity for guinea pig delta8-delta7 sterol isomerase (SI) site over guinea pig sigma 1 receptor.
Assay [4] addresses Sigma non-opioid intracellular receptor 1 (Rattus norvegicus) (UniProt Q9R0C9). The experiment in a line: Percentage inhibition of rat C6 glioma cell proliferation mediated by sigma 1 receptor at 50 uM.

Sequence of Sigma non-opioid intracellular receptor 1 (Rattus norvegicus) (Q9R0C9 whole entry): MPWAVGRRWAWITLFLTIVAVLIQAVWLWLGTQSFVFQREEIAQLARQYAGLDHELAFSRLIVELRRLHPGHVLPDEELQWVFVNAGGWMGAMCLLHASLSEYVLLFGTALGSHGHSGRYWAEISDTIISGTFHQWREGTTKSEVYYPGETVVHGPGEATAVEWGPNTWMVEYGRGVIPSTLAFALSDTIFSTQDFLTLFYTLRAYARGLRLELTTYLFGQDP
Sequence of Sigma non-opioid intracellular receptor 1 (Q60492 whole entry): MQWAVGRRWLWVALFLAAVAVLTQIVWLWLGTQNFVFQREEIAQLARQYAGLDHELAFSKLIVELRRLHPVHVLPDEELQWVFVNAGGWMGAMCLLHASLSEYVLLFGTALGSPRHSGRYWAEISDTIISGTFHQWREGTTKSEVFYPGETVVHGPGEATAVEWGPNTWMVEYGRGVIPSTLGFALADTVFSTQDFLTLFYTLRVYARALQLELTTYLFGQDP
Sequence of Sigma non-opioid intracellular receptor 1 (Cavia porcellus) (Q60492 whole entry): as above

`COc1ccc2c(c1)CCCC2CCCN1CCC(C)(C)CC1` (configuration not stated): the Ki was 31.4 nM at Sigma 2 receptor, 5.39 nM in assay [1] and 1.18 nM in assay [3]. Also, the figures for the Ratio Ki (in assay [2]; in the assay filed under Cavia porcellus) were 27 and 3, respectively.

Consider `COc1ccc2c(CCCCN3CCCCC3(C)C)cccc2c1`, for which the Ki was determined as 28.6 nM at Sigma 2 receptor, 11.7 nM in assay [1] and 22.2 nM in assay [3]. Moreover, the Ratio Ki was determined as 1.3 in assay [2] and 0.5 in the assay filed under Cavia porcellus.

For `COc1ccc2c(c1)CCCC2CCCN1CCCCC1` (configuration not stated), the Ki at Sigma 2 receptor is 26.2 nM; in assay [1] it was 17.9 nM; in assay [3], 1.2 nM. The Ratio Ki in assay [2] is 22; in the assay filed under Cavia porcellus, 15.

`COc1ccc2c(CCCCN3CCC[C@H](C)C3)cccc2c1`: the Ki at Sigma 2 receptor was 32.7 nM; in assay [1], 2.81 nM; in assay [3] it was 0.66 nM. Besides, the Ratio Ki in assay [2] was 50; in the assay listed under Cavia porcellus it was 4.3.

For `CCCN(CCC)CCc1ccc(OC)c(OCCc2ccccc2)c1`, the Ki at Sigma 2 receptor is 212 nM; in assay [1] it was 14.6 nM.

Molecule `CC(C)=CCN1CC[C@]2(C)c3cc(O)ccc3C[C@H]1[C@H]2C` [(+)-PENTAZOCINE] gave an inhibition in assay [4] of 35%. Also, the Ki in assay [1] was over 10000 nM.

As for `COc1ccc2c(c1)CCCC2CCCN1CCCCC1(C)C` (configuration not stated), the Ki worked out at 115 nM on Sigma 2 receptor, 16.4 nM in assay [1] and 178 nM in assay [3]. Also, the values for the Ratio Ki (in assay [2]; in the assay filed under Cavia porcellus) were 0.6 and 0.1, respectively.

Turning to `COc1ccc2c(CCCCN3CCC(C)CC3)cccc2c1`, the Ki on Sigma 2 receptor was 17.9 nM; in assay [1], 8.04 nM; in assay [3], 0.03 nM. Besides, the Ratio Ki in assay [2] turned out to be 597; in the assay filed under Cavia porcellus, 268.

For the molecule `COc1ccc2c(CCCN3CCC(C)CC3)cccc2c1`, the Ki was 38.9 nM at Sigma 2 receptor, 19.5 nM in assay [1] and 1.5 nM in assay [3]. In addition, the Ratio Ki in assay [2] is 26; in the assay filed under Cavia porcellus, 13.

As to `COc1ccc2c(CCCCN3CCCC[C@@H]3C)cccc2c1`, the Ki on Sigma 2 receptor amounted to 53.8 nM; in assay [1] it was 7.2 nM; in assay [3], 0.5 nM. The figures for the Ratio Ki (in assay [2]; in the assay filed under Cavia porcellus) were 108 and 14, respectively.

On to `O=C(Cc1ccc(Cl)c(Cl)c1)OCCN1CCCC1`, for which the inhibition in assay [4] came out at 25%.

As for `COc1ccc2c(CCCN3CCC(C)(C)CC3)cccc2c1`, the Ki was determined as 26.3 nM on Sigma 2 receptor, 9.04 nM in assay [1] and 1.47 nM in assay [3]. Moreover, the values for the Ratio Ki (in assay [2]; in the assay listed under Cavia porcellus) were 18 and 6.1, respectively.

Turning to `COc1ccc2c(c1)CCCC2CCCCN1CCC(C)CC1` (configuration not stated), the Ki turned out to be 36.3 nM at Sigma 2 receptor, 5.55 nM in assay [1] and 0.42 nM in assay [3]. Moreover, the inhibition in assay [4] worked out at 53%. Further, the Ratio Ki amounted to 86 in assay [2] and 13 in the assay listed under Cavia porcellus.

In assay [4], `COc1ccc2c(c1)CCCC2CCCN1CCCC(C)(C)C1` (configuration not stated) registered an inhibition of 47%.

`COc1ccc2c(c1)CCCC2CCCN1CCC(C)CC1` (configuration not stated): the Ki was found to be 31.4 nM on Sigma 2 receptor, 5.34 nM in assay [1] and 1.78 nM in assay [3]. Besides, the Ratio Ki in assay [2] came to 18; in the assay filed under Cavia porcellus, 3.

`CC(C(O)c1ccc(O)cc1)N1CCC(Cc2ccccc2)CC1` (racemic) [IFENPRODIL]: in assay [1], the Ki was 4.7 nM.

Take `COc1ccc2c(CCCCN3CCCCC3)cccc2c1`: the Ki on Sigma 2 receptor came out at 151 nM; in assay [1], 19.5 nM; in assay [3] it was 1.14 nM. The Ratio Ki was determined as 132 in assay [2] and 17 in the assay filed under Cavia porcellus.

On to `COc1ccc2c(CCCN3CCCCC3)cccc2c1`, for which the inhibition constant (Ki) on Sigma 2 receptor was 175 nM; in assay [1], 37.6 nM; in assay [3] it was 7.8 nM. Moreover, the Ratio Ki amounted to 22 in assay [2] and 4.8 in the assay listed under Cavia porcellus.

With `COc1ccc2c(CCCCN3CCCC(C)(C)C3)cccc2c1`, the inhibitory constant (Ki) at Sigma 2 receptor came out at 67.4 nM; in assay [1], 1.89 nM; in assay [3] it was 0.36 nM. For the same molecule, the Ratio Ki in assay [2] was 187; in the assay listed under Cavia porcellus it was 5.3.

In the case of `COc1ccc2c(c1)CCCC2CCCCN1CCC(C)(C)CC1` (configuration not stated), the Ki stood at 17.5 nM at Sigma 2 receptor, 4.11 nM in assay [1] and 0.3 nM in assay [3]. In addition, the Ratio Ki came out at 58 in assay [2] and 14 in the assay filed under Cavia porcellus.

In the case of `COc1ccc2c(CCCCN3CCC[C@@H](C)C3)cccc2c1`, the Ki worked out at 64 nM at Sigma 2 receptor, 14.6 nM in assay [1] and 0.24 nM in assay [3]. Besides, the Ratio Ki in assay [2] was found to be 266; in the assay listed under Cavia porcellus, 61.

With `COc1ccc2c(CCCN3CCCCC3(C)C)cccc2c1`, the Ki on Sigma 2 receptor was 94 nM; in assay [1], 14.9 nM; in assay [3], 1060 nM. Also, the Ratio Ki in assay [2] is 0.09; in the assay filed under Cavia porcellus, 0.014.

On to `COc1ccc2c(CCCN3CCC[C@@H](C)C3)cccc2c1`, for which the Ki was 60.2 nM at Sigma 2 receptor, 19.3 nM in assay [1] and 1.35 nM in assay [3]. Also, the Ratio Ki in assay [2] was 45; in the assay filed under Cavia porcellus, 14.

Consider `COc1ccc2c(CCCN3CCCC[C@H]3C)cccc2c1`, for which the results for the Ki (on Sigma 2 receptor; in assay [1]; in assay [3]) were 86.2 nM, 11.1 nM and 1.83 nM, respectively. Also, the values for the Ratio Ki (in assay [2]; in the assay filed under Cavia porcellus) were 47 and 6.1, respectively.

Consider `COc1ccc2c(CCCN3CCC[C@H](C)C3)cccc2c1`, for which the Ki at Sigma 2 receptor amounted to 59.3 nM; in assay [1], 3.41 nM; in assay [3], 3.32 nM. Besides, the values for the Ratio Ki (in assay [2]; in the assay listed under Cavia porcellus) were 18 and 1, respectively.

`Cc1ccccc1NC(=N)Nc1ccccc1C` gave an inhibition in assay [4] of 20%.

For `c1ccc(CCN2CCCCC2)cc1`, in assay [4], the inhibition was 5%.

For `COc1ccc2c(c1)CCCC2CCCCN1CCCCC1` (configuration not stated), the values for the Ki (on Sigma 2 receptor; in assay [1]; in assay [3]) were 48.7 nM, 3.57 nM and 1.01 nM, respectively. This molecule registered an inhibition in assay [4] of 47%. The Ratio Ki in assay [2] turned out to be 48; in the assay listed under Cavia porcellus it was 3.5.

On to `COc1ccc2c(CCCN3CCCC(C)(C)C3)cccc2c1`, for which the Ki at Sigma 2 receptor was determined as 238 nM; in assay [1] it was 8.71 nM; in assay [3] it was 0.35 nM. The Ratio Ki amounted to 680 in assay [2] and 25 in the assay filed under Cavia porcellus.

`COc1ccc2c(c1)CCCC2CCCCN1CCCCC1(C)C` (configuration not stated): the results for the Ki (at Sigma 2 receptor; in assay [1]; in assay [3]) were 29.5 nM, 8.97 nM and 6.16 nM, respectively. Besides, the Ratio Ki amounted to 4.8 in assay [2] and 1.4 in the assay listed under Cavia porcellus.

`COc1ccc2c(CCCCN3CCC(C)(C)CC3)cccc2c1`: the Ki came out at 17.9 nM on Sigma 2 receptor, 1.82 nM in assay [1] and 2.25 nM in assay [3]. Moreover, the Ratio Ki in assay [2] was 8; in the assay filed under Cavia porcellus, 0.8.

As to `COc1ccc2c(CCCCN3CCCC[C@H]3C)cccc2c1`, the values for the Ki (at Sigma 2 receptor; in assay [1]; in assay [3]) were 49.2 nM, 6.44 nM and 1.43 nM, respectively. For the same molecule, the Ratio Ki in assay [2] worked out at 34; in the assay listed under Cavia porcellus it was 4.5.

In the case of `COc1ccc2c(CCCN3CCCC[C@@H]3C)cccc2c1`, the figures for the Ki (on Sigma 2 receptor; in assay [1]; in assay [3]) were 104 nM, 46.5 nM and 7.05 nM, respectively. The Ratio Ki in assay [2] is 15; in the assay filed under Cavia porcellus, 6.6.

Take `COc1ccc2c(c1)CCCC2CCCCN1CCCC(C)(C)C1` (configuration not stated): in assay [4], the inhibition was 31%.
